# Laboratory results taken from ChEMBL document CHEMBL3085664, “Structure-activity relationship of imidazopyridinium analogues as antagonists of neuropeptide s receptor” (J Med Chem, 2013).
# Tests used:
# [1] = target: T1, Neuropeptide S receptor (Homo sapiens, UniProt Q6W5P4); assay: Antagonist activity at neuropeptide S receptor (unknown origin) expressed in CHO cells assessed as inhibition of NPS-induced calcium mobilization after 10 mins by fluorescence assay; type: functional, cell-based
# T1 sequence (Q6W5P4 whole entry): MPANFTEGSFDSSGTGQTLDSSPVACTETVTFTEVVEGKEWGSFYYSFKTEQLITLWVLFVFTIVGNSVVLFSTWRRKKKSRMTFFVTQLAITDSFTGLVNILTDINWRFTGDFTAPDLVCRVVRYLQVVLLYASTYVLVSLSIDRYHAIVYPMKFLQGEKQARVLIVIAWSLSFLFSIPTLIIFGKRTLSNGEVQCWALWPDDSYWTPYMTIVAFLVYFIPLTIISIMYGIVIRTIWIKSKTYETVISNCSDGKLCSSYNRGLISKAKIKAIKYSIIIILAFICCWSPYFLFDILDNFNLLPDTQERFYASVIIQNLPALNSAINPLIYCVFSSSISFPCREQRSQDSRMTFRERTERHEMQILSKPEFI
# How it was run: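 CHO-NPSR cells, 2000/well in 1536-well plates, incubated overnight, then loaded with no-wash calcium dye for 1 h at 37°C. Compound in DMSO was added for 10 min. Baseline fluorescence was recorded 6 s at 1 Hz, then EC80 NPS in stimulation buffer was added and recording continued 4 min at 1 Hz on a kinetic reader. IC50 is the mean with SD of two independent experiments in duplicate.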
# [2] = target: T1, Neuropeptide S receptor; assay: Antagonist activity at neuropeptide S receptor (unknown origin) expressed in CHO cells assessed as cAMP level after 30 mins by […] assay; type: functional, cell-based
# How it was run: (§1)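 CHO cells stably expressing NPSR, 1800 cells/well in 1536-well format, seeded overnight at 37°C in medium without Geneticin. Stimulation buffer (PBS, 0.1% BSA, 0.05% Tween-20, 500µM Ro 20-1724, EC80 NPS) was added for 30 min at 37°C. cAMP was read by HTRF (d2-cAMP/cryptate anti-cAMP in lysis buffer, 30 min). IC50 is the mean with SD of two independent experiments, each run in duplicate.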
# [3] = target: T2, Neuropeptide S receptor (Homo sapiens) (UniProt Q6W5P4); assay: Antagonist activity at neuropeptide S receptor (unknown origin) expressed in CHO cells assessed as inhibition of NPS-induced ERK activation at 50 uM after 20 mins by HTRF assay relative to control; type: cell-based
# T2 sequence (whole entry): T1 sequence (Q6W5P4 whole entry)
# [4] = target: T1, Neuropeptide S receptor; assay: Antagonist activity at neuropeptide S receptor (unknown origin) expressed in CHO cells assessed as inhibition of NPS-induced ERK activation after 20 mins by HTRF assay; type: cell-based
# [5] = target: T1, Neuropeptide S receptor; assay: Antagonist activity at neuropeptide S receptor (unknown origin) assessed as intracellular calcium level by cell based assay; type: functional
# How it was run: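 CHO cells stably expressing NPSR were seeded at 2000 cells/well and incubated overnight at 37 °C, 5% CO2. They were loaded with no-wash calcium dye for 1 h, then preincubated with compound in DMSO for 10 min. Stimulation used NPS at EC80 in PBS/0.1% BSA/0.05% Tween-20 with 500 µM Ro 20-1724. Kinetic fluorescence was read at 1 Hz: 6 s baseline, then 4 min. IC50 is the mean ± SD of two independent experiments, each in duplicate.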
# [6] = Metabolic stability in mouse liver microsomes assessed as compound remaining after 60 mins in absence NADPH; type: ADME, Microsome; conditions: read-out: Stability
# How it was run: (§2)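 Compound was incubated with mouse liver microsomes, and percent parent remaining was determined at 15, 30 and 60 min. Values are means from a single experiment run in duplicate.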
# [7] = Metabolic stability in mouse liver microsomes assessed as compound remaining after 30 mins in absence NADPH; type: ADME, Microsome; conditions: read-out: Stability; how it was run: as §2
# [8] = Metabolic stability in mouse liver microsomes assessed as compound remaining after 15 mins in absence NADPH; type: ADME, Microsome; conditions: read-out: Stability; how it was run: as §2
# [9] = Metabolic stability in mouse liver microsomes assessed as compound remaining after 60 mins in presence NADPH; type: ADME, Microsome; conditions: read-out: Stability; how it was run: as §2
# [10] = Metabolic stability in mouse liver microsomes assessed as compound remaining after 30 mins in presence NADPH; type: ADME, Microsome; conditions: read-out: Stability; how it was run: as §2
# [11] = Metabolic stability in mouse liver microsomes assessed as compound remaining after 15 mins in presence NADPH; type: ADME, Microsome; conditions: read-out: Stability; how it was run: as §2
# [12] = target: T1, Neuropeptide S receptor; assay: Displacement of [125I]Tyr10-NPS from human neuropeptide S receptor expressed in CHO cells after 1.5 hrs by liquid scintillation counting; type: cell-based
# How it was run: (§3)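 Whole CHO cells stably expressing human NPSR at 90–95% confluency in 24-well plates. Cells were incubated with 0.15 nM [125I]Y10-NPS plus increasing compound or unlabeled NPS in DMEM/0.1% BSA, 20°C, 1.5 hr. Nonspecific binding was defined with 1 µM unlabeled human NPS. Cells were washed, lysed in 1 N NaOH and counted by liquid scintillation. IC50 from one experiment in duplicate.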
# [13] = target: T1, Neuropeptide S receptor; assay: Displacement of [125I]Tyr10-NPS from neuropeptide S receptor (unknown origin); how it was run: as §3
# [14] = target: T1, Neuropeptide S receptor; assay: Antagonist activity at neuropeptide S receptor (unknown origin) assessed as cAMP level by cell based assay; type: functional; how it was run: as §1
Compound,IC50 ([1]; read-out: IC50) [nM],IC50 ([2]; read-out: IC50) [nM],further results
Cc1c(P(=S)(c2ccccc2)c2ccccc2)n2ccccc2[n+]1C/C=C/c1ccc(F)c(Br)c1,45,840,
Cc1c(P(=S)(c2ccccc2)c2ccccc2)n2ccccc2[n+]1C/C=C/c1ccc(Br)cc1,5.7,170,
C[n+]1cc(P(=S)(c2ccccc2)c2ccccc2)n2ccccc21,2500,39000,inhibition [3]: < 50%
Cc1c(P(=S)(c2ccccc2)c2ccccc2)n2ccccc2[n+]1CCCc1ccccc1,< 0.5,110,
Cc1nc2ccccn2c1P(=S)(c1ccccc1)c1ccccc1,1000,18000,IC50 [4]: 9.1 nM
O=C1c2ccccc2C(=O)C1(c1ccccc1)N1CCN(Cc2ccccc2)CC1,,,IC50 [5]: 27 nM
Cc1nc2ccccn2c1P(=O)(c1ccccc1)c1ccccc1,27000,,IC50 ([2]; cho): Not Active
Cc1c(P(=S)(c2ccccc2)c2ccccc2)n2ccccc2[n+]1C/C=C/c1ccc2ccccc2c1,64,1300,
Cc1c(P(=S)(c2ccccc2)c2ccccc2)n2ccccc2[n+]1CCc1ccccc1,73,2100,IC50 [4]: 16 nM
O=C(NCc1ccccc1)N1CCN2C(=O)OC(c3ccccc3)(c3ccccc3)C2C1 (stereo not given),,,IC50 [5]: 26 nM
Cc1c(P(=S)(c2ccccc2)c2ccccc2)n2ccccc2[n+]1C/C=C/c1cccc(Cl)c1,9.2,220,
Cc1c(P(=S)(c2ccccc2)c2ccccc2)c2ccccc2n1C,2800,,inhibition [3]: < 50%; IC50 ([2]; cho): Not Active
Cc1c(P(=S)(c2ccccc2)c2ccccc2)n2ccccc2[n+]1C/C=C/c1ccccc1Cl,3.4,94,
Cc1c(P(=S)(c2ccccc2)c2ccccc2)n2ccccc2[n+]1Cc1ccccc1,32,1300,IC50 [4]: 16 nM
Cc1c(C(O)(c2ccccc2)c2ccccc2)n2ccccc2[n+]1C.O=C([O-])C(F)(F)F,,,IC50 ([1]; cho): Not Active
Cn1cc(P(=S)(c2ccccc2)c2ccccc2)c2ccccc21,7300,,IC50 ([2]; cho): Not Active

Compound,IC50 ([1]; read-out: IC50) [nM],IC50 ([2]; read-out: IC50) [nM],further results
Cc1ccc(/C=C/C[n+]2c(C)c(P(=S)(c3ccccc3)c3ccccc3)n3ccccc32)cc1,9,330,
CCC(C)(CCN1CCOCC1)N(Cc1cc2ccccc2n(C)c1=O)C(=O)C1CCCCC1 (stereo not given),55,1.2,remaining at 1 h [6]: 94%; remaining at 0.5 h [7]: 97%; remaining at 0.25 h [8]: 103%; remaining at 1 h [9]: 0%; remaining at 0.5 h [10]: 0%; remaining at 0.25 h [11]: 0%; IC50 [12]: 6.7 nM; IC50 [4]: 11 nM; IC50 [13]: 1.3 nM
Cc1nc2ccccn2c1C(O)(c1ccccc1)c1ccccc1,,,IC50 ([1]; cho): Not Active
Cc1c(P(=S)(c2ccccc2)c2ccccc2)n2ccccc2[n+]1CCCCCc1ccccc1,13,710,IC50 [4]: 6.2 nM
C[n+]1cc(C(O)(c2ccccc2)c2ccccc2)n2ccccc21.O=C([O-])C(F)(F)F,,,IC50 ([1]; cho): Not Active
O=P(c1ccccc1)(c1ccccc1)c1cnc2ccccn12,,,IC50 ([1]; cho): Not Active
Cc1c(P(=S)(c2ccccc2)c2ccccc2)n2ccccc2[n+]1C/C=C/c1cccc(Br)c1,23,670,
S=P(c1ccccc1)(c1ccccc1)c1cnc2ccccn12,4030,63000,inhibition [3]: < 50%
COc1cccc(/C=C/C[n+]2c(C)c(P(=S)(c3ccccc3)c3ccccc3)n3ccccc32)c1,3.2,110,
COc1ccc(C2c3c(ccc4ccccc34)OC3N=CN(CCN4CCOCC4)C(=N)C32)cc1OC (stereo not given),,,IC50 [13]: 190 nM; IC50 [14]: 4900 nM; IC50 [5]: 1400 nM
Cc1c(P(=S)(c2ccccc2)c2ccccc2)n2ccccc2[n+]1C/C=C/c1ccc(Cl)cc1,2.2,120,
c1ccc(P(c2ccccc2)c2cnc3ccccn23)cc1,35000,,IC50 ([2]; cho): Not Active
Cc1c(P(=S)(c2ccccc2)c2ccccc2)n2ccccc2[n+]1C/C=C/c1ccc(F)cc1,3.4,71,
Cc1c(P(=S)(c2ccccc2)c2ccccc2)n2ccccc2[n+]1CCCCc1ccccc1,< 0.5,940,IC50 [4]: 15 nM
Cc1c(P(=S)(c2ccccc2)c2ccccc2)n2ccccc2[n+]1C/C=C/c1ccc(C(F)(F)F)cc1,4.5,400,
OC(c1ccccc1)(c1ccccc1)c1cnc2ccccn12,,,IC50 ([1]; cho): Not Active
